Assay results from ChEMBL document CHEMBL4017489, “Design, Synthesis, and Evaluation of New Selective NM23-H2 Binders as c-MYC Transcription Inhibitors via Disruption of the NM23-H2/G-Quadruplex Interaction” (J Med Chem, 2017).
Activity calls are given as the source filed them. The calls are words filed in the database; no cut-off is given here.

Assays:
Mus musculus [1] = test: Toxicity in BALB/C nude mouse xenografted with human SiHa cells assessed as pain at 2.5 to 5 mg/kg, ip administered daily after 3 weeks; format: organism-based; details: in vivo, 504 h
How it was run: (§1)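 SiHa cells implanted in the right armpit of BALB/c nu/nu mice. At approximately 50 mm3, mice randomized (n = 8/group) to vehicle, compound 2.5 or 5.0 mg/kg, or doxorubicin 1.0 mg/kg, given ip daily for 3 weeks. Body weight and signs of pain, distress or discomfort monitored; tumors excised and weighed. Data given as mean ± SEM, t test against vehicle.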

SiHa [2] = test: Cell cycle arrest in human SiHa cells assessed as accumulation at G2/M phase at 2 uM after 36 hrs by propidium iodide staining based flow cytometry (reference value: 39 %); format: functional
How it was run: (§2)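 SiHa cells (2.0 × 10^5 per well) plated 24 h, then exposed to 2 μM compound or left untreated for 3, 6, 9, 12, 24, 36 or 48 h. Cells washed in PBS, fixed overnight in ice-cold 70% ethanol, treated with 20 μg/mL RNase A for 30 min at 37 °C, stained with PI, and read by flow cytometry at 488 nm. Phase percentages compared with untreated control; at least three experiments.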

[3] = biological target: Nucleoside diphosphate kinase B (Homo sapiens, UniProt P22392, D54A); test: Binding affinity to NM23-H2 D54A mutant (unknown origin) by SPR analysis
SiHa [4] = test: Cell cycle arrest in human SiHa cells assessed as accumulation at G2/M phase at 2 uM after 9 hrs by propidium iodide staining based flow cytometry (reference value: 39 %); format: functional; how it was run: as §2
[5] = biological target: Nucleoside diphosphate kinase B (Homo sapiens, UniProt P22392); test: Binding affinity to NM23-H2 (unknown origin) assessed as reduction in protein interaction with Pu22 c-myc G-quadruplex DNA after 1 hr by EMSA
SiHa [6] = test: Down regulation of CDK6 expression in human SiHa cells at 0.5 to 2 uM after 24 to 48 hrs by Western blot analysis; format: functional, cell-based
How it was run: (§3)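 SiHa cells (2.0 × 10^5) treated with compound at various concentrations for 24 or 48 h, then lysed at 4 °C. Protein measured by BCA; 30 μg run on 10% SDS-PAGE and transferred to nitrocellulose. Membranes blocked in 5% milk, probed with primary antibodies overnight at 4 °C, then HRP secondary for 2 h, and detected by chemiluminescence. Bands quantified by densitometry; at least three experiments.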

[7] = Binding affinity to biotin-labeled Pu22 c-myc G-quadruplex DNA (unknown origin) at 40 uM after 30 mins by SPR analysis
SiHa [8] = test: Induction of apoptosis in human SiHa cells assessed as increase in cleaved PARP level after 48 hrs by Western blot analysis; format: functional, cell-based
How it was run: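 SiHa cells treated with 0, 0.5, 1.0 or 2.0 μM for 48 h and lysed for total protein. Caspase-3, cleaved caspase-3, PARP and cleaved PARP detected by Western blot (30 μg protein, 10% SDS-PAGE, HRP chemiluminescence). Bands quantified by densitometry; at least three experiments.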

Mus musculus [9] = test: Toxicity in BALB/C nude mouse xenografted with human SiHa cells assessed as distress at 2.5 to 5 mg/kg, ip administered daily after 3 weeks; format: organism-based; details: in vivo, 504 h; how it was run: as §1
SiHa [10] = test: Cell cycle arrest in human SiHa cells assessed as accumulation at G0/G1 phase at 2 uM after 12 hrs by propidium iodide staining based flow cytometry (reference value: 48 %); format: functional
How it was run: (§4)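 SiHa cells plated 24 h, treated at 2 μM for 3–48 h; fixed in ice-cold 70% ethanol overnight, RNase A 20 μg/mL 37 °C 30 min, PI-stained, flow cytometry at 488 nm; phase percentages quantified; at least three experiments.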

SiHa [11] = test: Cell cycle arrest in human SiHa cells assessed as accumulation at S phase at 2 uM after 12 hrs by propidium iodide staining based flow cytometry (reference value: 13 %); format: functional; how it was run: as §2
SiHa [12] = test: Cell cycle arrest in human SiHa cells assessed as accumulation at sub-G1 phase at 2 uM after 36 hrs by propidium iodide staining based flow cytometry relative to control; format: functional; how it was run: as §2
SiHa [13] = test: Cell cycle arrest in human SiHa cells assessed as accumulation at G0/G1 phase at 2 uM after 6 hrs by propidium iodide staining based flow cytometry (reference value: 48 %); format: functional; how it was run: as §4
SiHa [14] = test: Antitumor activity against human SiHa cells xenografted in BALB/C nude mouse assessed as tumor growth inhibition at 2.5 to 5 mg/kg, ip administered daily; format: functional, organism-based; details: TDE = time-dependent effect
How it was run: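 SiHa cells implanted in the right armpit of BALB/C-nu/nu mice. At a tumour size of about 50 mm3, mice were randomised (n = 8/group) to vehicle, 2.5 or 5.0 mg/kg compound, or doxorubicin 1.0 mg/kg, given ip daily for 3 weeks. Tumour volume was followed, then tumours were excised and weighed and body weight recorded. Mean ± SEM, t test against vehicle.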

SiHa [15] = test: Cell cycle arrest in human SiHa cells assessed as accumulation at S phase at 2 uM after 24 hrs by propidium iodide staining based flow cytometry (reference value: 13 %); format: functional; how it was run: as §2
SiHa [16] = test: Antiproliferative activity against human SiHa cells up to 100 hrs by real-time cellular activity assay; format: functional, cell-based
How it was run: (§5)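 Impedance-based real-time cell analysis at 37 °C, 5% CO2: 100 μL of 20 000 cells/mL added over medium background, settled 20 min, dosed after 24 h; read every 2 min for 2 h, then every 15 min to end; three repeats.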

SiHa [17] = test: Cell cycle arrest in human SiHa cells assessed as accumulation at S phase at 2 uM after 48 hrs by propidium iodide staining based flow cytometry (reference value: 13 %); format: functional; how it was run: as §2
SiHa [18] = test: Induction of apoptosis in human SiHa cells assessed as early apoptotic cells at 1 uM after 48 hrs by Annexin V-FITC/propidium iodide based flow cytometric analysis (reference value: 1.4 %); format: functional
[19] = Antiproliferative activity against mouse primary mesangial cells at 0.5 to 2 uM up to 100 hrs by real-time cellular activity assay; format: cell-based; details: primary mesangial cell; how it was run: as §5
SiHa [20] = test: Induction of apoptosis in human SiHa cells assessed as late apoptotic cells at 1 uM after 48 hrs by Annexin V-FITC/propidium iodide based flow cytometric analysis (reference value: 0.7 %); format: functional
[21] = Binding affinity to N-terminal NT-647-NHS labeled NM23-H2 D121A mutant (unknown origin) after 30 mins by MST analysis; parameters: species or system Homo sapiens
SiHa [22] = test: Down regulation of CDK4 expression in human SiHa cells at 0.5 to 2 uM after 24 to 48 hrs by Western blot analysis; format: functional, cell-based; how it was run: as §3
SiHa [23] = test: Antitumor activity against human SiHa cells xenografted in BALB/C nude mouse assessed as tumor weight at 5 mg/kg, ip administered daily after 3 weeks (reference value: 511.6 mg); format: functional
[24] = biological target: Nucleoside diphosphate kinase B (Homo sapiens, UniProt P22392, G113F); test: Binding affinity to N-terminal NT-647-NHS labeled NM23-H2 G113F mutant (unknown origin) after 30 mins by MST analysis
SiHa [25] = test: Cell cycle arrest in human SiHa cells assessed as accumulation at G0/G1 phase at 2 uM after 24 hrs by propidium iodide staining based flow cytometry (reference value: 48 %); format: functional; how it was run: as §4
[26] = Binding affinity to biotin-labeled 18-mer duplex DNA hairpin (unknown origin) at 40 uM after 30 mins by SPR analysis

Chain of Nucleoside diphosphate kinase B (Homo sapiens, UniProt P22392, D54A) (P22392 whole entry D54A): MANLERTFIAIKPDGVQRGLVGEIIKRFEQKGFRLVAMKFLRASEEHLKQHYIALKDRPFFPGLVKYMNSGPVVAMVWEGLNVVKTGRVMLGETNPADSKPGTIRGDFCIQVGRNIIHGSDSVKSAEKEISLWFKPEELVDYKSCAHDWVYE
Chain of Nucleoside diphosphate kinase B (Homo sapiens, UniProt P22392, G113F) (P22392 whole entry G113F): as the sequence (P22392 whole entry D54A) above, with A54D, G113F counted along it
Chain of Nucleoside diphosphate kinase B (Homo sapiens, UniProt P22392) (P22392 whole entry): as the sequence (P22392 whole entry D54A) above, with A54D counted along it

In the case of `CN(C)CCCNc1cc2nc3n(c(=O)c2cc1F)CC/C3=C\c1ccc(OCc2ccccc2)cc1O`, the Activity (Mus musculus [1]) is reported as “Non-Toxic”, the Activity (SiHa [2]) is reported as 0% and the Kd [3] is reported as 18.4 µM. The Activity (SiHa [4]) was 21%, the Activity [5] was “Dose-dependent effect” and the Activity (SiHa [6]) was “Active”. For the same compound, the Activity [7] was “inactive”, the Activity (SiHa [8]) was “Dose-dependent effect” and the Activity (Mus musculus [9]) was “Non-Toxic”. It also gave an Activity (SiHa [10]) of 54%, an Activity (SiHa [11]) of 11% and an Activity (SiHa [12]) of 99%. For the same compound, the Activity (SiHa [13]) was 62%, the TGI (SiHa [14]) was “Tde” and the Activity (SiHa [15]) was 6%. The Activity (SiHa [16]) was “Dose-dependent effect”, the Activity (SiHa [17]) was 0% and the Activity (SiHa [18]) was 80.7%. The Activity [19] was “Non-Toxic”, the Activity (SiHa [20]) was 10.6% and the Kd [21] was 94.1 µM. The Activity (SiHa [22]) was “Active”, the Activity (SiHa [23]) was 180.1 mg and the Kd [24] was 13.5 µM. For the same compound, the Activity (SiHa [25]) was 22% and the Activity [26] was “inactive”.
